Results taken from ChEMBL document CHEMBL5678817, “FTBMT, a Novel and Selective GPR52 Agonist, Demonstrates Antipsychotic-Like and Procognitive Effects in Rodents, Revealing a Potential Therapeutic Agent for Schizophrenia” (J Pharmacol Exp Ther, 2017).
The source made the active and inactive calls. The calls are words filed in the database; no cut-off is given here.

How the values were obtained:
[1] = system: Mus musculus; experiment: Antipsychotic activity in C57BL/6N mouse assessed as increase in c-fos positive cells in dorsolateral striatum at 30 mg/kg, po measured for 2 hrs by immunohistochemistry analysis; type: functional, organism-based
[2] = target: Xanthine oxidase (xanthine dehydrogenase/oxidase) (Homo sapiens, UniProt P47989); experiment: Inhibition of Xanthine oxidase (unknown origin) at 10 uM relative to control
Outline: (§1)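 Binding and enzyme panel run by an outside contractor against receptors, ion channels and enzymes. Each assay used a single 10 μM test concentration, and results are expressed as percent inhibition. A negative value means stimulation of receptor activity or activation of enzyme activity.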

[3] = target: G-protein coupled receptor 52 (Mus musculus) (UniProt P0C5J4); experiment: […] agonist activity at GPR52 in ICR mouse assessed as increase in DARPP-32 phosphorylation at thr34 residue upto 1 uM incubated for 5 mins; type: functional
Outline: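 Acute 500 μm coronal NAc slices from male ICR mice (8–10 weeks) recovered 60 min at 30 °C in oxygenated Krebs-HCO3 pH 7.4 (adenosine deaminase for first 30 min). Exposed 5 min to 0.01–1 μM, frozen, denatured in 1% SDS with 50 mM NaF. Phospho-Thr34 and total DARPP32 quantified by Western blot densitometry; n = 9.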

[4] = target: Phosphodiesterase 6 (Homo sapiens) (UniProt Q13956+P18545+P35913+O43924+P16499+P51160); experiment: Inhibition of PDE6 (unknown origin) at 10 uM relative to control; type: protein assay
Outline: (§2)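 Enzyme activity assays from the same 98-target biochemical panel. Single test concentration of 10 µM. Read-out is % inhibition of enzyme activity relative to control; negative percentages indicate activation of the enzyme.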

[5] = target: G-protein coupled receptor 52 (Mus musculus, UniProt P0C5J4); experiment: Agonist activity at mouse GPR52 expressed in CHO cells assessed as increase in intracellular cAMP level incubated for 30 mins by Alphascreen assay; type: functional, cell-based
Outline: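 CHO cells stably expressing human, mouse or rat GPR52, plus naïve CHO cells, at 10,000 cells/well. Stimulated in cAMP assay buffer for 30 min at 37 °C. Intracellular cAMP read by AlphaScreen.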

[6] = system: Mus musculus; experiment: Antipsychotic activity in wild type mouse assessed as increase in phosphorylated CREB level in striatum at 30 mg/kg, po incubated for 60 mins by ELISA analysis; type: functional, organism-based
[7] = system: Rattus norvegicus; experiment: Pro-cognitive activity in Long-Evans rat assessed as increase in exploration time for novel object at 3 to 10 mg/kg, po measured after 3 mins by NORT test; type: functional, organism-based; conditions: dose 3-10 mg/kg
Outline: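 Male Long-Evans rats (7 weeks) were habituated to a 40 × 40 × 50 cm box for 10 min. The acquisition trial was 3 min with two identical objects. Oral dosing at 3 or 10 mg/kg followed immediately after acquisition. The 3-min retention trial, with one familiar and one novel object, ran 48 h later. Exploration was hand-scored by a blinded scorer, and NDI = novel/total × 100. n = 10.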

[8] = target: Type-1 angiotensin II receptor (Homo sapiens) (UniProt P30556); experiment: Inhibition of AT1 receptor (unknown origin) at 10 uM relative to control
Outline: (§3)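 Single-point screen at 10 μM across receptor, ion channel and enzyme binding or activity assays. Expressed as percent inhibition versus control; negative values denote stimulation.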

[9] = system: Mus musculus; experiment: Antipsychotic activity in C57BL/6N mouse assessed as increase in Egr-2 mRNA expression at 3 to 100 mg/kg, po measured for 1 hr by qPCR analysis; type: functional, organism-based; conditions: dose 3-100 mg/kg
Outline: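 Mice dosed orally at 3–100 mg/kg or vehicle. Tissues taken 1 h post-dose, NAc shell and striatum dissected, frozen on dry ice. IEG mRNA quantified by qPCR (absolute or ΔΔCt); n = 5–6; mean ± SEM.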

[10] = target: Voltage-gated L-type calcium channel (Homo sapiens, UniProt O60840+Q01668+Q13698+Q13936); experiment: Inhibition of Calcium channel L-type (unknown origin) at 10 uM in presence of phenylalkylamine relative to control; type: protein assay; conditions: probe phenylalkylamine; outline: as §3
[11] = species: Homo sapiens; experiment: Inhibition of dopamine receptor (unknown origin) at 10 uM relative to control; outline: as §1
[12] = species: Homo sapiens; experiment: Inhibition of Sodium channel Site 2 (unknown origin) at 10 uM relative to control; outline: as §1
[13] = target: Rho-associated protein kinase 1 (Homo sapiens) (UniProt Q13464); experiment: Inhibition of ROCK1 (unknown origin) at 10 uM relative to control; outline: as §2
[14] = system: Mus musculus; experiment: Pro-cognitive activity in C57BL/6N mouse assessed as increase in Arc gene expression in hippocampus at 3 to 30 mg/kg, po […]; type: functional, organism-based; conditions: dose 3-30 mg/kg
[15] = target: Glutamate [NMDA] receptor (Homo sapiens) (UniProt Q05586+Q12879+Q13224+O15399+O60391+Q14957+Q8TCU5); experiment: Inhibition of Glutamate NMDA receptor (unknown origin) at 10 uM in presence of glycine relative to control; type: protein-complex assay
Outline: (§4)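 Part of a 98-target external biochemical selectivity panel that used radioligand/receptor binding-type assays. Compound tested once at 10 µM. Results are reported as % inhibition versus control; negative values mean stimulation of receptor activity.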

[16] = species: Homo sapiens; experiment: Inhibition of Calcium channel N-type (unknown origin) at 10 uM relative to control; outline: as §3
[17] = target: Progesterone receptor (Homo sapiens) (UniProt P06401); experiment: Inhibition of Progesterone receptor (unknown origin) at 10 uM relative to control; outline: as §4
[18] = target: G protein-coupled receptor 52 (Rattus norvegicus) (UniProt A0A8I5ZQK1); experiment: Agonist activity at GPR52 in rat Striatal neuron assessed as increase in Egr-2 mRNA expression by RT-PCR analysis; type: cell-based; conditions: filed as agonist
Outline: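 Rat primary striatal neurons (E18–19), used at DIV 13–16. Treated in HBSS with 5 mM HEPES pH 7.5 and 0.5% fatty-acid-free BSA for 15 or 60 min at 37 °C. Cells were homogenized in RLT buffer and IEG mRNA was quantified by qPCR using absolute or ΔΔCt relative quantification.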

[19] = target: MAO-A (amine oxidase [flavin-containing] A) (Homo sapiens, UniProt P21397); experiment: Inhibition of MAO-A (unknown origin) at 10 uM relative to control; outline: as §2
[20] = target: G protein-coupled receptor 52 (Rattus norvegicus, UniProt A0A8I5ZQK1); experiment: Agonist activity at GPR52 in rat Striatal neuron assessed as increase in intracellular cAMP level […] by Alphascreen assay; type: cell-based
[21] = system: Mus musculus; experiment: Antipsychotic activity in po dosed ICR mouse assessed as inhibition of MK-801-induced hyperactivity pretreated with compound for 1 hr followed by MK-801 addition and measured after 90 mins; type: functional, organism-based; conditions: dose 3-30 mg/kg, time 150.0 min
Outline: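 Male ICR mice (7–8 weeks) habituated >60 min in individual cages with activity monitors. Oral dosing at 3–30 mg/kg or vehicle 60 min before MK-801 (0.2 mg/kg s.c.) or vehicle. Activity counted for 60 min pretreatment and 90 min after MK-801; n = 9–10.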

[22] = species: Homo sapiens; experiment: Inhibition of KATP (unknown origin) at 10 uM relative to control; outline: as §4
[23] = target: D(3) dopamine receptor (Homo sapiens) (UniProt P35462); experiment: Inhibition of Dopamine D3 receptor (unknown origin) at 10 uM relative to control; outline: as §4
Chain of D(3) dopamine receptor (Homo sapiens) (P35462 whole entry): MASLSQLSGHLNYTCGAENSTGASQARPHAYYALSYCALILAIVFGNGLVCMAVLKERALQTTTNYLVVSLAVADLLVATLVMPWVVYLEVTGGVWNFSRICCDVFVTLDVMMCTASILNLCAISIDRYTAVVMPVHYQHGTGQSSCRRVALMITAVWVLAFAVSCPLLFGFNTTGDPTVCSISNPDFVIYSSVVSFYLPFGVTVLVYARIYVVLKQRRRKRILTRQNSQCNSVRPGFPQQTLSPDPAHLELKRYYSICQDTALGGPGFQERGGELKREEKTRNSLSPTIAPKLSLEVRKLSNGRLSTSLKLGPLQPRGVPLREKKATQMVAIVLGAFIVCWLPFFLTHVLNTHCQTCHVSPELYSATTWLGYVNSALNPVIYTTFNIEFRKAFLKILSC

Chain of Type-1 angiotensin II receptor (Homo sapiens) (P30556 whole entry): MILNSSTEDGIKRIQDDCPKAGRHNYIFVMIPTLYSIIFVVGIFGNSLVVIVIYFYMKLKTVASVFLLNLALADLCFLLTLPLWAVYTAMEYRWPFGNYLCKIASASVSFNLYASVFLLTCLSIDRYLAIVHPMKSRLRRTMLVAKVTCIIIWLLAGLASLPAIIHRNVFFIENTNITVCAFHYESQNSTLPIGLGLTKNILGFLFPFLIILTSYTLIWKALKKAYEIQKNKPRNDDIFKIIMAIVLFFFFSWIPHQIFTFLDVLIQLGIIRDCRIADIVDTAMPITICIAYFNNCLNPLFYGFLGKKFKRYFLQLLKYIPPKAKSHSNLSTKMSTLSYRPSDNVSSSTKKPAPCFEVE
Chain of G protein-coupled receptor 52 (Rattus norvegicus) (A0A8I5ZQK1 as listed by the source): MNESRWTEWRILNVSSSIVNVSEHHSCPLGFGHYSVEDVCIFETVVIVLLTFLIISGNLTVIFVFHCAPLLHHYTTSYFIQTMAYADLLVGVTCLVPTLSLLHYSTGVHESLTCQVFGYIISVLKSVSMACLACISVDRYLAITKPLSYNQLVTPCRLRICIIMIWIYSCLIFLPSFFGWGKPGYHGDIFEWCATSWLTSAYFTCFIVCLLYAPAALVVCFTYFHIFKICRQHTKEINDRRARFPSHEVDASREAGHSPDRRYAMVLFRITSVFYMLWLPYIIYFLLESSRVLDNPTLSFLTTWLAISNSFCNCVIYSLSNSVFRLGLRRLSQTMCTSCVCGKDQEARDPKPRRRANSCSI
Chain of G protein-coupled receptor 52 (A0A8I5ZQK1 whole entry): as the sequence (A0A8I5ZQK1 as listed by the source) above
Chain of Xanthine oxidase (xanthine dehydrogenase/oxidase) (P47989 whole entry): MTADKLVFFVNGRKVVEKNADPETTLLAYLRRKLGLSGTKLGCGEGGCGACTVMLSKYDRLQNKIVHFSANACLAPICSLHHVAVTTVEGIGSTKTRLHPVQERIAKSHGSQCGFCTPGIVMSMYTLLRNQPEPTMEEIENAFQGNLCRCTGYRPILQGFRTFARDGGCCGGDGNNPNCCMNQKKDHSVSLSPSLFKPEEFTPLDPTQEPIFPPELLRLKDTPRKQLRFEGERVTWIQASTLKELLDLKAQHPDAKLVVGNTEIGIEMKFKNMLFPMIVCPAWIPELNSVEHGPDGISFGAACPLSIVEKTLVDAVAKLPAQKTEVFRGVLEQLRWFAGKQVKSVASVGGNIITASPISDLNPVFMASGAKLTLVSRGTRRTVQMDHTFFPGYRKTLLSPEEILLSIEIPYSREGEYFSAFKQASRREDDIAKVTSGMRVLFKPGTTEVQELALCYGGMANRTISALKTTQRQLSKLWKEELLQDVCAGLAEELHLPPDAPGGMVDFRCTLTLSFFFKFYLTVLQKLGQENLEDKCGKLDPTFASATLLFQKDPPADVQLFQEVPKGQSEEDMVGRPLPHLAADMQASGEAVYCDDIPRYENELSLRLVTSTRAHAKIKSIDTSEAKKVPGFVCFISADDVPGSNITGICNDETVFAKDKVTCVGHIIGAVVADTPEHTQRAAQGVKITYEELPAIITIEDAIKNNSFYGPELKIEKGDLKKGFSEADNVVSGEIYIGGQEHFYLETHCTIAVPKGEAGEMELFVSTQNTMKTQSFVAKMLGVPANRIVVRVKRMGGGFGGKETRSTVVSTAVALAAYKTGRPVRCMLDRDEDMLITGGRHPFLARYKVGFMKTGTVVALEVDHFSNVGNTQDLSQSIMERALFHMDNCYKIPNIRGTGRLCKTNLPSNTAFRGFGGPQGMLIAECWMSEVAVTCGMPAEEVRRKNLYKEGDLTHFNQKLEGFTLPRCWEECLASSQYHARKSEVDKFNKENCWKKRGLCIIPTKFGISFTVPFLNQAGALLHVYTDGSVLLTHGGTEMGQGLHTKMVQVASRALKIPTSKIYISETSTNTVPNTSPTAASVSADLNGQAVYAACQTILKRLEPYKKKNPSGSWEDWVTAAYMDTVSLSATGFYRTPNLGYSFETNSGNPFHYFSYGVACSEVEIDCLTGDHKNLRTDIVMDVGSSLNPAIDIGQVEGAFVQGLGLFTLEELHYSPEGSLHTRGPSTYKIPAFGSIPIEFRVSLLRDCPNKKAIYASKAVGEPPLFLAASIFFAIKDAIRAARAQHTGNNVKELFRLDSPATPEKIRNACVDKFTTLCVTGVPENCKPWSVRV
Chain of Progesterone receptor (Homo sapiens) (P06401 whole entry): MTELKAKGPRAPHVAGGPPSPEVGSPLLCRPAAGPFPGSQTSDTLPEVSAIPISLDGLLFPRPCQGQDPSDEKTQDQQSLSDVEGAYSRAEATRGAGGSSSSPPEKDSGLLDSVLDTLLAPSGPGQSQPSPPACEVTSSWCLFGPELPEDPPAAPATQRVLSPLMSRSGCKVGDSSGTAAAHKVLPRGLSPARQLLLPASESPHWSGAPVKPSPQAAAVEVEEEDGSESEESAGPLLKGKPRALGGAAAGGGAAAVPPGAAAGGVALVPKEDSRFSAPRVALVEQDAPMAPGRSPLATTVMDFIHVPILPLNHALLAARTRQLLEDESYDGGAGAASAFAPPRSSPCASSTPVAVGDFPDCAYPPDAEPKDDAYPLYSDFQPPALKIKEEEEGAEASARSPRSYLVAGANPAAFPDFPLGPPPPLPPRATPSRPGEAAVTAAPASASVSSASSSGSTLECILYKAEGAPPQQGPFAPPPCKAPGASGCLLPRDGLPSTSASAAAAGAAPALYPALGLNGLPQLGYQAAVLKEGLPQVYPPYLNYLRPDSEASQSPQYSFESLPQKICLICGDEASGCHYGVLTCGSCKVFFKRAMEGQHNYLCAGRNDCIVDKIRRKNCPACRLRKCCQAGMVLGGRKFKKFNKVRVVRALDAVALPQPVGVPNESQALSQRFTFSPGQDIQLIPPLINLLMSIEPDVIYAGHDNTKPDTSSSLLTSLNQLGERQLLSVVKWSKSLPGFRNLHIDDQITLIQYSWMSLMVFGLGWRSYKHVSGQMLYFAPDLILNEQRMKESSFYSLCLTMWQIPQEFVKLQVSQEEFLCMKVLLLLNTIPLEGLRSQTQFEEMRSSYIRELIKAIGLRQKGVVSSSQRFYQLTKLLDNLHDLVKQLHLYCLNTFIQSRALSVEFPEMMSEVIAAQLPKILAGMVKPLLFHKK
Chain of Rho-associated protein kinase 1 (Homo sapiens) (Q13464 2-1354 limits assumed): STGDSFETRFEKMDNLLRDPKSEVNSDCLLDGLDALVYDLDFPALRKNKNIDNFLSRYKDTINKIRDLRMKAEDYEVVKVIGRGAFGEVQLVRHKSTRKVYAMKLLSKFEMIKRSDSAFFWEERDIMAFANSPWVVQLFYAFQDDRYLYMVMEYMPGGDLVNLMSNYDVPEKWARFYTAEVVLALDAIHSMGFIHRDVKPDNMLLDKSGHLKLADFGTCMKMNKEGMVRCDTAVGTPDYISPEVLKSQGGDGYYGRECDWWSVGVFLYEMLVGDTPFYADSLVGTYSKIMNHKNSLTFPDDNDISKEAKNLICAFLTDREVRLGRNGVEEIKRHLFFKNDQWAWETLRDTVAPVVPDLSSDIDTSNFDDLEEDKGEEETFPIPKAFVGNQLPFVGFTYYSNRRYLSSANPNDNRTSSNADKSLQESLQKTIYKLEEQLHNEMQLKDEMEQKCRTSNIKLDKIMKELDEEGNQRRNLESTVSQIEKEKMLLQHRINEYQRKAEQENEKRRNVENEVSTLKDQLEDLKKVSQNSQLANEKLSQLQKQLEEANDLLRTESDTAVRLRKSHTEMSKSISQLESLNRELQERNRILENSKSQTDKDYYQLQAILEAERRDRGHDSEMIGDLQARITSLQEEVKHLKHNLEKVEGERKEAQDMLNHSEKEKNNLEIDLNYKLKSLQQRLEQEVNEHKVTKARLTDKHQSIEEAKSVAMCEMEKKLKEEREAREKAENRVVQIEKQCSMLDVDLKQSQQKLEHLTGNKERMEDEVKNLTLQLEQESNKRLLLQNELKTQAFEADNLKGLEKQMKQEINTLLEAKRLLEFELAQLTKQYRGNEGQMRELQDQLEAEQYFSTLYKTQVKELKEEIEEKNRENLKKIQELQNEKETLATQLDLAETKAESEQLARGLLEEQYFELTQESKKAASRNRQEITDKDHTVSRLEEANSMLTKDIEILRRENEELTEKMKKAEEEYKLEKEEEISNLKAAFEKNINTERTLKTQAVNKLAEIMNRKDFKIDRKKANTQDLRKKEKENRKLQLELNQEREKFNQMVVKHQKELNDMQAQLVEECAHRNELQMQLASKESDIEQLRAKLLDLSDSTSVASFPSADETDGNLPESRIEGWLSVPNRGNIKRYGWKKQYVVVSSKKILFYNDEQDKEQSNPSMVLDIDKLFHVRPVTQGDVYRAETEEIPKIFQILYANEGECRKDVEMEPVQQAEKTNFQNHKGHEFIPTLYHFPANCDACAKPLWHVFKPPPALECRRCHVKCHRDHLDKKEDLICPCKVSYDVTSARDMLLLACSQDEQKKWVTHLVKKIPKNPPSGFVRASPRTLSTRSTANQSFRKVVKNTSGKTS
Chain of G-protein coupled receptor 52 (P0C5J4 whole entry): as the sequence (A0A8I5ZQK1 as listed by the source) above, with V14M, D250E, Q333E, G342A, R348Q counted along it
Chain of G-protein coupled receptor 52 (Mus musculus) (P0C5J4 whole entry): as the sequence (A0A8I5ZQK1 as listed by the source) above, with V14M, D250E, Q333E, G342A, R348Q counted along it

**Q.** Which Activity [1] does the source give for `Cc1cc(-n2nc(Cc3cc(F)cc(C(F)(F)F)c3)nc2C)ccc1C(N)=O` [TP-024] here?
**A.** inactive

**Q.** And the inhibition at 10 µM [2]?
**A.** 10%

**Q.** And the Activity [3]?
**A.** Active

**Q.** And the inhibition [4]?
**A.** 17%

**Q.** And the EC50 [5]?
**A.** 141 nM

**Q.** What about the Activity [6] of the same compound?
**A.** Active

**Q.** And the Activity [7]?
**A.** Active

**Q.** What about the inhibition [8] of the same compound?
**A.** 9%

**Q.** And the Activity [9]?
**A.** Active

**Q.** What about the inhibition at 10 µM [10] of the same compound?
**A.** -6%

**Q.** What about the inhibition [11] of the same compound?
**A.** -1%

**Q.** What about the inhibition [12] of the same compound?
**A.** 1%

**Q.** And the inhibition [13]?
**A.** 9%

**Q.** And the Activity [14]?
**A.** Active

**Q.** What about the inhibition [15] of the same compound?
**A.** 3%

**Q.** What about the inhibition [16] of the same compound?
**A.** -9%

**Q.** And the inhibition [17]?
**A.** 4%

**Q.** What about the Activity [18] of the same compound?
**A.** Active

**Q.** And the inhibition at 10 µM [19]?
**A.** 6%

**Q.** What about the EC50 [20] of the same compound?
**A.** 151 nM

**Q.** And the Activity [21]?
**A.** Dose-Dependent Effect

**Q.** And the inhibition [22]?
**A.** -1%

**Q.** And the inhibition [23]?
**A.** 8%
